Rows were chosen to be rich in hits. Some 1.4% of all compounds tested hit in one or more screens of this group.
PKA-R1A activ: PKA-R1A complex activation; P00514+P68181; PKA-R1A dissociation, Cy5-IP20 fluorescence polarization; scaled: DMSO 0%, 113 µM cGMP 100%; activation, % at 11.4 µM; 340,000 tested, 0.083% active; AID 504707;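 active = percent activation above the mean of all tested compounds plus 3 SD, cut at about 19% in these data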;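 also: higher means more PKAc released from R1A so a rise in polarization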
SR-BI uptake up: enhances SR-BI lipid uptake from DiI-HDL; 320,000 tested, 0.096% active; CHO ldlA[mSR-BI] cells, DiI-HDL uptake fluorescence, 3 h; 100 = double the neutral-control signal; activation, % at 12.5 µM;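 active = mean replicate activation of at least 60% and every replicate at or above 60%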;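 also: 0% = median plate neutral-control signal and 100% = twice that signal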
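Assay system: LDL receptor-deficient CHO ldlA cells overexpressing murine SR-BI / Medium: BSA-supplemented, HEPES-buffered Ham's F12, pH 7.4 / Probe or stimulus: DiI-labelled HDL at 10 µg/mL final / Timing: compound with DiI-HDL co-incubation, 3 h at 37 °C / Technique: bottom-read cell fluorescence after medium removal, ex 550/em 595 nm / Measure: HDL uptake via cellular fluorescence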
SR-BI DiI inh: mouse SR-BI HDL lipid transfer inhibition; Q61009; ldlA[mSR-BI] CHO cells, DiI-HDL uptake fluorescence, 3 h; inhibition, % at 12.5 µM; 320,000 tested, 0.96% active;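 active = mean replicate inhibition of at least 70% and a set share of replicates each scoring 70 or more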;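 also: 0% = median of neutral control wells and 100% = median of positive control wells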
Target sequence (Q61009 whole entry, looked up): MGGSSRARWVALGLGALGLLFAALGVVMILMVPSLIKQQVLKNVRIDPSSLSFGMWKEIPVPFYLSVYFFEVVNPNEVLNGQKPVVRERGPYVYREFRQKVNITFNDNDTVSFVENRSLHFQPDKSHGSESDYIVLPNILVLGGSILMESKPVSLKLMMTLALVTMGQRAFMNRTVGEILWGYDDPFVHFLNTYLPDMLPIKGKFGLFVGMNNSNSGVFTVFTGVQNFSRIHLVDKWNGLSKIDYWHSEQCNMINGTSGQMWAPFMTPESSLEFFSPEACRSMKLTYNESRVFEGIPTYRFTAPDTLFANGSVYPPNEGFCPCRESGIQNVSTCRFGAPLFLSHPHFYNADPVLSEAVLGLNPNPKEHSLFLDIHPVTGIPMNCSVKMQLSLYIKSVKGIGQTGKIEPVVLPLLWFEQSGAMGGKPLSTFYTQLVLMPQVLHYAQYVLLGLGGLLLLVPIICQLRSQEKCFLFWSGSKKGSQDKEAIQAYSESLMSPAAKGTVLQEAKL
PKA-R2B activ: activates the human PKA-R2B holoenzyme complex. PKA-R2B holoenzyme dissociation, Cy5-IP20 fluorescence polarization; R2B truncated from residue 108, S112A mutant; 0% DMSO only, 100% 113 µM cGMP. activation, % at 11.4 µM. P22694+P31323. 340,000 tested, 0.079% active. AID 504700;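 active = activation above a cutoff set at the mean over all compounds plus 3 SD, cut at about 18% in these data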;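 also: higher means more holoenzyme dissociation and a rise in polarization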
Vif inh: blocks HIV Vif function; HEK293T cells, Vif self-association by quenched fluorescence, imaging, 24 h; inhibition, % at 7.49 µM; 340,000 tested, 0.35% active; AID 602346; in the data active = inhibition above about 50%, passing the limit was not always enough
Active calls of the source: *; i = inactive; . = not tested or not shown.

SMILES | PKA-R1A activ | SR-BI uptake up | SR-BI DiI inh | PKA-R2B activ | Vif inh
CCCN(C)C[C@@H]1OCc2cnnn2CCCC(=O)N([C@H](C)CO)C[C@H]1C | -14 | . | . | 7 | .
COc1ccc(CNC(=O)Nc2cccs2)cc1OC | -5 | 14 | -14 | -11 | 56*
OCCCCc1nccc2c1[nH]c1ccccc12 | -11 | 538* | i | -10 | -1
Cn1c(C(=O)N2CCN(Cc3ccc4c(c3)OCO4)CC2)cc2c(=O)n(C)c3ccccc3c21 | 8 | -76 | 76* | 12 | 0
O=C(COC(=O)c1ccc(F)cc1F)Nc1ccc(S(=O)(=O)N2CCOCC2)cc1 | -2 | . | . | -2 | 17
CCCCOc1ccc(C(C)NC(=O)C2CCCN(S(=O)(=O)CCC)C2)cc1 (centres undefined) | -3 | -30 | 30 | -4 | 3
CCOc1ccc(N(C(C)C(=O)Nc2cccnc2)S(C)(=O)=O)cc1 (centres undefined) | 2 | -6 | 6 | -9 | -2
CCOC(=O)c1ccc(S(=O)(=O)N2CCN(C3CCCC3)CC2)cc1 | . | 22 | -22 | . | 4
Nc1cccc(C(=O)NCCNC(=O)c2cccc(N)c2)c1 | -9 | 9 | -9 | 8 | .
COc1ccc(C(=O)N/N=C(/C)c2cccc(NC(=O)c3ccncc3)c2)cc1OC | 2 | -15 | 15 | -2 | 6
COc1ccc([N+](=O)[O-])cc1NC(=O)c1ccccc1N(C)S(C)(=O)=O | 3 | 12 | -12 | 0 | .
CO/N=C/NC(=O)NOCc1ncc(C(F)(F)F)cc1Cl | 0 | -26 | 26 | -2 | -19
C=CCOC(=O)C1=C(C)NC(SCC)=C(C#N)C1c1ccc(Cl)cc1 (centres undefined) | -10 | -83 | 83* | -12 | 8
COc1cc2c(cc1NC(=O)C(C)Sc1ccc(C)cc1)oc1ccccc12 (centres undefined) | -11 | -79 | 79* | 8 | 12
COC(=O)c1cc(NC(=O)c2cc(-c3ccccc3Cl)oc2C(F)(F)F)ccc1N1CCOCC1 | 1 | -84 | 84* | -11 | 4
O=C(NNC(=O)c1cc2cc(Br)ccc2oc1=O)c1ccc(O)cc1O | 3 | -83 | 83* | 0 | 31
Cc1c(CNCCc2ccccc2Cl)c(C(=O)O)c(C)n1-c1ccccc1 | 2 | 169* | -169 | 1 | 13
CCOC(=O)c1nnn(-c2ccc([N+](=O)[O-])cc2)c1C | 9 | 1 | -1 | 1 | -3
CCCCn1c(N)c(N(CC(C)C)C(=O)CCNC(=O)c2ccc([N+](=O)[O-])cc2)c(=O)[nH]c1=O | -4 | 21 | -21 | -11 | 0
C=C1CC(COc2cc(=O)oc3ccccc23)(c2ccccc2)OC1=O (centres undefined) | 2 | 0 | 0 | -5 | 56*
CC1(C)CC(=O)C(C=Nc2ccc(O)cc2)=C(O)C1 | -7 | 0 | 0 | -3 | -9
COc1ccc(CCN2C(=O)CSC2=S)cc1OC | -6 | -2 | 2 | -3 | -6
COc1ccc(S(=O)(=O)NC2(C(F)(F)F)NC(=O)N(CCc3ccccc3)C2=O)cc1 (centres undefined) | -3 | . | . | -3 | 55*
CCOc1c(Br)cc(/C=C2/SC(=O)N(CC(=O)N3CCCC3)C2=O)cc1OC | -10 | -60 | 60 | -6 | 12
CCOC(=O)CSc1nc(Cc2ccccc2)nc2ccccc12 | 8 | -15 | 15 | 7 | 4
SMILES | PKA-R1A activ | SR-BI uptake up | SR-BI DiI inh | PKA-R2B activ | Vif inh
O=[N+]([O-])c1cc(-n2cnnn2)ccc1N1CCC(Cc2ccccc2)CC1 | 1 | -26 | 26 | -3 | 78*
CCSc1nnc(NC(=O)C2CSC3(C)CCC(=O)N23)s1 (centres undefined) | -8 | 4 | -4 | 2 | 2
COc1ccc(/C=C/C(=O)NC(=S)NNC(=O)c2cccs2)cc1 | -8 | 10 | -10 | -12 | 67*
O=C(Nc1cccc(Cl)c1)Nc1nc(-c2ccc(Cl)cc2)cs1 | -12 | -79 | 79* | 4 | -10
Fc1ccccc1CNc1ccc(Cl)c(Cl)c1 | -13 | -5 | 5 | -1 | 55*
Cn1cccc1-c1cc(C(=O)N/N=C/c2ccc([N+](=O)[O-])cc2)[nH]n1 | -3 | -14 | 14 | 2 | 70*
COC(=O)c1ccc(NCc2c(O)ccc(O)c2Br)cc1Cl | -14 | -26 | 26 | -16 | 70*
COc1cccc(Nc2nc(CN3CCOCC3)nc3sc4c(c23)CCCC4)c1 | 1 | -17 | 17 | 2 | 96*
CCOC(=O)/C=c1\s/c(=C\c2c(OCC)ccc3ccccc23)c(=O)n1CC(=O)NCC1CCCO1 (centres undefined) | 0 | -91 | 91* | 4 | -2
COc1ccc(NC(=O)C(F)(F)F)cc1OC | -4 | -78 | 78* | -2 | 2
CCc1cc(Br)ccc1NC(=S)NCCc1ccccc1 | 8 | -76 | 76* | 2 | 2
COc1ccc(C(=O)Nc2cccc(/C(C)=N/NC(=O)c3ccc([N+](=O)[O-])cc3)c2)cc1OC | 0 | -71 | 71* | -13 | -13
COc1cc(-c2cnc3c(NC=O)cc(-c4ccccc4Cl)cn23)cc(OC)c1OC | . | . | . | . | 58*
COc1ccc(NC(=O)CNc2cccc(C#N)c2)cc1Cl | 5 | -27 | 27 | -12 | 6
Cc1nc2nc(C)c(CCC(=O)NC3CCCCC3)c(C)n2n1 | 5 | 6 | -6 | 7 | 0
O=C(CCC(C(=O)c1ccccc1)c1ccccc1)c1ccccc1 (centres undefined) | -1 | . | . | -5 | -1
COC(=O)[C@]1(CC(C)C)N[C@H](c2ccc(-c3ccc(F)cc3)c(OC)c2)[C@@H]2C(=O)N(C)C(=O)[C@@H]21 | -2 | -89 | 89* | -10 | -5
C=CCN(CC=C)Cc1cc(=O)oc2cc(C)cc(C)c12 | . | . | . | . | -7
COc1ccc(-n2cc(-c3ccccc3)c3c(N4CC(C)OC(C)C4)ncnc32)cc1 (centres undefined) | -7 | -76 | 76* | -1 | 2
O=C(O)Cn1nnc(-c2ccccc2)c1COc1ccccc1 | . | . | . | . | 8
CC(C)(C)c1cc(CCC(=O)NNC(=S)NC(=O)c2ccccc2)cc(C(C)(C)C)c1O | 2 | -71 | 71* | 4 | 4
Cc1[nH]nc(C(F)(F)F)c1CCC(=O)NC1CCCCCC1 | -5 | 16 | -16 | -16 | 59*
O=C1c2cccnc2-c2ncccc21 | 0 | 21 | -21 | 3 | -6
CCCCCCC1NC(C(=O)O)CS1 (centres undefined) | -5 | 6 | -6 | -8 | 4
COc1ccc(NC(=O)COC(=O)CCNS(=O)(=O)c2ccc(Cl)cc2)cc1 | 2 | . | . | 7 | 2
